Like-named read-outs stand apart in the source and are kept apart here. Marks after values point to notes of the source that are not given here.
Legend:
[1] = assay type: in vivo, human; details: for AUC∞ estimated ratio (95% CI): unadjusted ANCOVA; for C max estimated ratio (90% CI): unadjusted; for t ½: geometric mean (CV%)
[2] = Safety and tolerability of single dose semaglutide 0.5 mg; assay type: in vivo, human; details: single SC 0.5 mg
Procedure, shortened: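 Single 0.5 mg subcutaneous injection into the thigh by pen. ESRD subjects were dosed 1–24 h after haemodialysis, with no dialysis for 48 h after. Monitoring covered AEs, physical exam, ECG, vital signs, plasma glucose and clinical labs (biochemistry, haematology, urinalysis). TEAEs counted from dosing day to follow-up +14 days (~5 weeks). Hypoglycaemia: major = unable to self-treat; minor = self-treated with glucose <3.1 mmol/L. Descriptive statistics.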

[3] = Safety of initial single dose semaglutide 10 µg/kg; assay type: in vivo, human
Procedure, shortened: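 Initial cohort received a single weight-based dose, with ESRD subjects dosed 1–24 h after haemodialysis. Safety was judged from reported AEs, serious AEs, and gastrointestinal frequency and severity. Hypoglycaemia was classed as major, minor or symptoms-only by ability to self-treat and a 3.1 mmol/L plasma glucose cut-off. This cohort was evaluated for safety only and excluded from pharmacokinetic analysis.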

[4] = cited from earlier work
[5] = ESRD vs normal, adjusted for age, sex, log(weight), single SC 0.5 mg
[6] = mild RI vs normal, adjusted for age, sex, log(weight), single SC 0.5 mg
[7] = moderate RI vs normal, adjusted for age, sex, log(weight), single SC 0.5 mg
[8] = severe RI vs normal, adjusted for age, sex, log(weight), single SC 0.5 mg
[9] = single dose 10 µg/kg, six subjects

SMILES: CC[C@H](C)[C@H](NC(=O)[C@H](Cc1ccccc1)NC(=O)[C@H](CCC(=O)O)NC(=O)[C@H](CCCCNC(=O)COCCOCCNC(=O)COCCOCCNC(=O)CC[C@H](NC(=O)CCCCCCCCCCCCCCCCC(=O)O)C(=O)O)NC(=O)[C@H](C)NC(=O)[C@H](C)NC(=O)[C@H](CCC(N)=O)NC(=O)CNC(=O)[C@H](CCC(=O)O)NC(=O)[C@H](CC(C)C)NC(=O)[C@H](Cc1ccc(O)cc1)NC(=O)[C@H](CO)NC(=O)[C@H](CO)NC(=O)[C@@H](NC(=O)[C@H](CC(=O)O)NC(=O)[C@H](CO)NC(=O)[C@@H](NC(=O)[C@H](Cc1ccccc1)NC(=O)[C@@H](NC(=O)CNC(=O)[C@H](CCC(=O)O)NC(=O)C(C)(C)NC(=O)[C@@H](N)Cc1cnc[nH]1)[C@@H](C)O)[C@@H](C)O)C(C)C)C(=O)N[C@@H](C)C(=O)N[C@@H](Cc1c[nH]c2ccccc12)C(=O)N[C@@H](CC(C)C)C(=O)N[C@H](C(=O)N[C@@H](CCCNC(=N)N)C(=O)NCC(=O)N[C@@H](CCCNC(=N)N)C(=O)NCC(=O)O)C(C)C [semaglutide, Semaglutide]
- AUC48 ratio (ESRD group/normal renal function group), adjusted ([1]; 0–48 h, without hemodialysis, adjusted for age, sex, body weight, (90% CI)): 0.81
- AUC48–96 ratio (ESRD group/normal renal function group), adjusted ([1]; 48–96 h, with hemodialysis, adjusted for age, sex, body weight, (90% CI)): 0.93
- effect of hemodialysis on pharmacokinetics ([1]; ESRD group, AUC48 vs AUC48–96 ratios): hemodialysis did not appear to affect the pharmacokinetics
- AUC∞ estimated ratio (95% CI) ([1]; ESRD vs normal renal function, single SC 0.5 mg): 0.99 (0.82–1.19)
- AUC∞ estimated ratio (95% CI), adjusted analysis [1, 5]: 1.10 (0.94–1.28)
- C max estimated ratio (90% CI), adjusted analysis [1, 5]: 0.82 (0.66–1.01)
- C max estimated ratio (90% CI) ([1]; ESRD vs normal, single SC 0.5 mg): 0.72 (0.57–0.91)
- t ½ ([1]; ESRD, single SC 0.5 mg, n=9): 243 (19)^b h
- C max lower in subjects with RI than in subjects with normal renal function ([1]; all RI groups, adjusted for age, sex, log(weight), single SC 0.5 mg): 10–20%
- AUC∞ estimated ratio (95% CI) ([1]; mild RI vs normal renal function, single SC 0.5 mg): 1.01 (0.83–1.21)
- AUC∞ estimated ratio (95% CI), adjusted analysis [1, 6]: 0.99 (0.85–1.16)
- C max estimated ratio (90% CI), adjusted analysis [1, 6]: 0.90 (0.73–1.11)
- C max estimated ratio (90% CI) ([1]; mild RI vs normal, single SC 0.5 mg): 0.95 (0.76–1.20)
- t ½ ([1]; mild RI, single SC 0.5 mg, n=9): 169 (14)^b h
- mean C max across the other groups ([1]; mild, moderate and severe RI groups, single SC 0.5 mg): 9.0 to 9.8 nM
- AUC∞ estimated ratio (95% CI) ([1]; moderate RI vs normal renal function, single SC 0.5 mg): 1.15 (0.96–1.38)
- AUC∞ estimated ratio (95% CI), adjusted analysis [1, 7]: 1.07 (0.91–1.27)
- C max estimated ratio (90% CI), adjusted analysis [1, 7]: 0.79 (0.64–0.99)
- C max estimated ratio (90% CI) ([1]; moderate RI vs normal, single SC 0.5 mg): 0.88 (0.70–1.10)
- t ½ ([1]; moderate RI, single SC 0.5 mg, n=10): 201 (14)^c h
- t max range across the groups ([1]; range of group medians, single SC 0.5 mg): 24 to 51 h
- AUC∞ estimated ratio (95% CI) ([1]; severe RI vs normal renal function, single SC 0.5 mg): 1.22 (1.02–1.47)
- AUC∞ estimated ratio (95% CI), adjusted analysis [1, 8]: 1.13 (0.97–1.32)
- C max estimated ratio (90% CI), adjusted analysis [1, 8]: 0.86 (0.70–1.06)
- C max estimated ratio (90% CI) ([1]; severe RI vs normal, single SC 0.5 mg): 0.95 (0.75–1.19)
- increase in exposure ([1]; subjects with CLCR 10 mL/min versus CLCR 90 mL/min, from slope −0.06): 14%
- vital signs, electrocardiogram, physical examinations, clinical laboratory assessments ([2]; all groups): No clinically significant values or appreciable changes
- serious or severe TEAEs ([2]; all groups, n=56): none were serious or severe
- minor hypoglycemia ([2]; moderate RI and ESRD groups): one subject with moderate RI and one with ESRD experienced minor hypoglycemia
- symptoms-only hypoglycemia ([2]; moderate RI group): two subjects in the moderate RI group experienced symptoms-only hypoglycemia
- major hypoglycemic events ([2]; one subject with severe RI without type 2 diabetes): two major hypoglycemic events
- tolerability as starting dose ([3]; single dose 10 µg/kg (0.7–1.2 mg), six subjects (three severe RI, three ESRD)): not considered a tolerable starting dose
- minor or symptoms-only hypoglycemia [3, 9]: three experienced minor or symptoms-only hypoglycemia
- significant nausea and/or vomiting [3, 9]: five experienced significant nausea and/or vomiting
- t ½ in humans [4]: approximately 1 week
